S1P4 antag = antagonists of human S1P4 receptor | 220,000 compounds, 0.26% hits | inhibition, % at 4.98 µM | AID 1510 | S1P4-expressing cells, antagonist mode, reporter read-out; in the data active = inhibition above about 29%;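 note: 0% = wells stimulated with agonist and 100% = vehicle wells without agonist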
NPY Y2 blocker = NPY-Y2 (human) receptor antagonism; inhibition, % at 2.7 µM; AID 793; NPY-Y2 expressing cells, antagonist mode; 140,000 compounds, 0.99% hits; in the data active = inhibition above about 17%;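 note: 0% = vehicle with agonist challenge and 100% = reference antagonist with challenge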
Target sequence (P49146 whole entry, looked up): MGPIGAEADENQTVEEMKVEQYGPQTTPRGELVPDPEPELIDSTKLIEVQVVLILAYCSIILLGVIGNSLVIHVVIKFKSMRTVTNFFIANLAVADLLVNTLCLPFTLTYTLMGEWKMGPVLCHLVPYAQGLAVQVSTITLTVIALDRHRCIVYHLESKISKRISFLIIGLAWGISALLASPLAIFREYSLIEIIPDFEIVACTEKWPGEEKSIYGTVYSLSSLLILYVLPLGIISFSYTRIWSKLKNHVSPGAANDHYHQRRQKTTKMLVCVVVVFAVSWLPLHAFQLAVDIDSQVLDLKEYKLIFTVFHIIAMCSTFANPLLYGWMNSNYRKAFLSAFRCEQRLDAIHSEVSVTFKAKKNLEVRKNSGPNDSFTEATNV
NPY2 pot ag = human NPY-Y2 potentiation or agonism, primary screen. 220,000 compounds, 0.45% hits. cells expressing NPY-Y2, potentiator/agonist read-out. AID 1359. activation, % at 3.6 µM. P49146; in the data active = activation above about 27%;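 note: cells stimulated with NPY near EC25 plus isoproterenol at EC100; 0% = vehicle plus submaximal agonist and 100% = vehicle plus saturating agonist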
NPY Y1 blocker = antagonists of human neuropeptide Y receptor Y1; inhibition, % at 3.6 µM; HEK293-CNG Y1 cells, membrane potential fluorescence; NPY at EC95, then isoproterenol; P25929; AID 1040; 200,000 compounds, 1% hits;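 active = inhibition above the campaign mean inhibition of all tested compounds plus 3 SD, cut at about 20% in these data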;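 note: 0% = DMSO wells given NPY plus isoproterenol and 100% = isoproterenol alone without NPY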
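Material: HEK293 Y1/CNG channel cell line | Also added: NPY (25 nM), isoproterenol (1 µM), Ro 20-1724 (25 µM) | Compound: One concentration, 3.6 µM, in 0.4% DMSO | Schedule: 3 h dye uptake, 1 h room-temperature compound, 45 min post-isoproterenol | Signal: Membrane-potential fluorescent dye readout | Read-out: % inhibition of NPY effect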
S1P4 agonist = agonists of human S1P4 receptor. 220,000 compounds, 0.35% hits. AID 1509. activation, % at 4.98 µM. S1P4-expressing cell line, agonist reporter assay. O95977; in the data active = activation above about 11%;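 note: 0% = DMSO vehicle and 100% = reference agonist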
NPY1 pot ag = potentiates or activates human NPY-Y1 receptor | P25929 | NPY-Y1 expressing cells, potentiator/agonist activation | activation, % at 3.6 µM | 220,000 compounds, 0.37% hits; in the data active = activation above about 33%, passing the limit was not always enough;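 note: cells stimulated with NPY at EC10 then isoproterenol at EC100; 0% = low agonist plus stimulus and 100% = saturating agonist plus stimulus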
NPY-Y2 pot conf = confirmation of human NPY-Y2 receptor potentiators or agonists; shares compounds with NPY2 pot ag; AID 1539; 450 compounds, 20% hits; activation, % at 3.6 µM; cell-based NPY-Y2 potentiator/agonist assay; in the data active = activation above about 33%
NPY-Y1 potentiator = counter-screen for NPY-Y2 potentiators or agonists: NPY-Y1 potentiators or agonists; AID 1651; activation, % at 3.6 µM; Y1 HEK293-CNG cells, membrane potential fluorescence; 450 compounds, 20% hits; shares compounds with NPY2 pot ag; in the data active = activation above about 45%;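 note: cells stimulated with submaximal NPY then isoproterenol with phosphodiesterase inhibitor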
NPY-Y1 agonist 2 = counter-screen for NPY-Y2 potentiators: agonists of human NPY-Y1. shares compounds with NPY2 pot ag. HEK293 Y1-CNGC, membrane potential fluorescence, agonism. activation, % at 3.6 µM. 450 compounds, 37% hits;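 active = activation above the mean of DMSO-only control wells plus 3 SD, cut at about 18% in these data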;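 note: cells stimulated with 1 µM isoproterenol plus the PDE inhibitor Ro 20-1724; 0% = isoproterenol with DMSO and no NPY and 100% = 40 nM NPY; Y1 agonists lower the membrane potential dye signal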
CNGC inhibitor = blocks CNG channel activity, counter-screen for NPY-Y2 potentiators; shares compounds with NPY2 pot ag; HEK293-CNG parental, isoproterenol cAMP, membrane potential fluorescence; inhibition, % at 3.6 µM; 450 compounds, 32% hits; AID 1703;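 active = inhibition above the control-well mean plus 3 SD of those wells, cut at about 22% in these data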;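 note: 0% = DMSO with isoproterenol and 100% = DMSO without isoproterenol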
NPY-Y2 ag 2 = NPY-Y2 agonism, counter-screen for Y2 potentiators; shares compounds with NPY2 pot ag; HEK293 Y2/CNGC cells, membrane potential fluorescence, agonist mode; activation, % at 3.6 µM; 450 compounds, 56% hits; AID 1710;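 active = activation above the mean of solvent-only control wells plus 3 SD, cut at about 10% in these data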;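 note: cells stimulated by isoproterenol with no NPY added so direct agonism is tested; 0% = DMSO with isoproterenol alone and 100% = NPY at EC100 plus isoproterenol; agonism lowers probe fluorescence through less cAMP and CNG channel opening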
Numbers without * were called inactive. Only some compounds are listed: those with a hit (about 2.4% of all), similar ones and a draw of the others.

CCOC(=O)c1c(C2CC2)csc1NC(=O)COC(=O)c1cnc(Cl)c(Cl)c1 was read as S1P4 antag -28.3, NPY Y2 blocker 5.9, NPY2 pot ag 59.6*, NPY Y1 blocker -1.8, S1P4 agonist -0.8, NPY1 pot ag 15.4, NPY-Y2 pot conf -10.7, NPY-Y1 potentiator -21.7, NPY-Y1 agonist 2 -26.3, CNGC inhibitor -11.7 and NPY-Y2 ag 2 -14.2.
For CCOC(=O)c1[nH]c2ccc(F)cc2c1NC(=O)CN1CCN(C/C=C/c2ccccc2)CC1 the results were S1P4 antag -22.6, NPY Y2 blocker -0.6, NPY2 pot ag 37.9*, NPY Y1 blocker -2.5, S1P4 agonist -0.5, NPY1 pot ag 29.2, NPY-Y2 pot conf 67.0*, NPY-Y1 potentiator 90.2*, NPY-Y1 agonist 2 68.5*, CNGC inhibitor 70.7* and NPY-Y2 ag 2 52.5*.
For Cc1nc2ccccn2c1-c1ccnc(SCc2ccc(Cl)cc2)n1 the results were S1P4 antag -3.7, NPY2 pot ag 48.7*, S1P4 agonist 0.3, NPY1 pot ag -51.6, NPY-Y2 pot conf -43.5, NPY-Y1 potentiator -81.4, NPY-Y1 agonist 2 -54.5, CNGC inhibitor -48.5 and NPY-Y2 ag 2 -35.9.
Screening Cc1cc(C)n(C(=O)CCCn2cc([N+](=O)[O-])cn2)n1 returned S1P4 antag -20.2, NPY2 pot ag -15.8, NPY Y1 blocker -7.5, S1P4 agonist 0.8 and NPY1 pot ag -0.7.
Screening CCOCC(O)CNc1ccccc1 (configuration not stated) returned S1P4 antag -12.0, NPY Y2 blocker -1.6, NPY2 pot ag 1.0, NPY Y1 blocker 3.0, S1P4 agonist 0.7 and NPY1 pot ag -8.0.
`Cn1cc(Br)c(C(=O)Nc2ncc(Br)s2)n1` gave S1P4 antag 4.5, NPY2 pot ag -2.4, NPY Y1 blocker -4.0, S1P4 agonist 0.2 and NPY1 pot ag 11.5.
`O=C(O)c1ccc(Oc2c(C(F)(F)F)oc3cc(O)ccc3c2=O)cc1` gave S1P4 antag -12.3, NPY2 pot ag 39.2*, NPY Y1 blocker 10.8, S1P4 agonist 0.9, NPY1 pot ag 12.2, NPY-Y2 pot conf -1.0, NPY-Y1 potentiator -0.6, NPY-Y1 agonist 2 -12.8, CNGC inhibitor -0.4 and NPY-Y2 ag 2 -2.5.
`O=C1CC(c2cccs2)Cc2nc(NC(=O)C3CC3)ncc21` (configuration not stated) gave S1P4 antag -4.8, NPY2 pot ag -1.1, S1P4 agonist 0.7 and NPY1 pot ag -20.3.
CCOc1nc(-c2ccccc2O)nc2ccccc12 was read as S1P4 antag -4.7, NPY Y2 blocker 5.8, NPY2 pot ag -0.7, NPY Y1 blocker 1.5, S1P4 agonist 1.1 and NPY1 pot ag -28.2.
Screening Cc1cc(C)c(S(=O)(=O)NCC2CCC(C(=O)NCc3ccccn3)CC2)c(C)c1 (configuration not stated) returned S1P4 antag -10.9, NPY2 pot ag 0.9, NPY Y1 blocker 1.6, S1P4 agonist 0.8 and NPY1 pot ag 3.6.
Screening Cc1cc2nc(-c3ccc(SCc4ccccn4)nc3)[nH]c2cc1C returned S1P4 antag -1.2, NPY2 pot ag -8.2, NPY Y1 blocker 3.3, S1P4 agonist 0.1 and NPY1 pot ag 0.7.
Screening CCc1ccc(N2C(=O)CC(Cn3nc(C)cc3C)C2=O)cc1 (configuration not stated) returned S1P4 antag 1.4, NPY2 pot ag -14.4, S1P4 agonist 0.2 and NPY1 pot ag -2.3.
